Data set [1] relates to Ramos. The experiment in a line: Antiproliferative activity against human Ramos cells over expressing BTK after 48 hrs by CCK-8 assay. The format is functional, cell-based. An outline of the steps:
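Cells seeded at 3,000–5,000 per well in RPMI1640 with 10% FBS, held one day at 37 °C and 5% CO₂, then exposed to compound for 48 h. Concentrations ran 1.25 to 40 µM, five replicates per concentration. Read-out is CCK-8 absorbance at 450 nm. IC50 comes from five-point dose-response curves, as the mean of at least three separate experiments.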
On the technique in general: Tetrazolium assays rely on reduction of a dye to a coloured formazan, in cell work by metabolically active cells.

The test system of the next data set is Raji. Kind of data set: Antiproliferative activity against human Raji cells over expressing BTK after 48 hrs by CCK-8 assay. Type of data set: functional, cell-based. An outline of the steps: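 Cells seeded at 3,000–5,000 per well in RPMI1640 with 10% FBS, held one day at 37 °C and 5% CO₂, then exposed to compound for 48 h. Read-out is CCK-8 absorbance at 450 nm. IC50 comes from five-point dose-response curves, as the mean of at least three separate experiments.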

For data set [2], the target named is Tyrosine-protein kinase BTK (Homo sapiens, UniProt Q06187). The experiment in a line: Inhibition of human recombinant full-length N-terminal His-tagged BTK expressed in baculovirus infected Sf9 insect cells after 60 mins by ADP-Glo kinase assay. A general note: ADP-Glo first removes unused ATP, then detects ADP through luciferase.
Tyrosine-protein kinase BTK, sequence (Q06187 whole entry): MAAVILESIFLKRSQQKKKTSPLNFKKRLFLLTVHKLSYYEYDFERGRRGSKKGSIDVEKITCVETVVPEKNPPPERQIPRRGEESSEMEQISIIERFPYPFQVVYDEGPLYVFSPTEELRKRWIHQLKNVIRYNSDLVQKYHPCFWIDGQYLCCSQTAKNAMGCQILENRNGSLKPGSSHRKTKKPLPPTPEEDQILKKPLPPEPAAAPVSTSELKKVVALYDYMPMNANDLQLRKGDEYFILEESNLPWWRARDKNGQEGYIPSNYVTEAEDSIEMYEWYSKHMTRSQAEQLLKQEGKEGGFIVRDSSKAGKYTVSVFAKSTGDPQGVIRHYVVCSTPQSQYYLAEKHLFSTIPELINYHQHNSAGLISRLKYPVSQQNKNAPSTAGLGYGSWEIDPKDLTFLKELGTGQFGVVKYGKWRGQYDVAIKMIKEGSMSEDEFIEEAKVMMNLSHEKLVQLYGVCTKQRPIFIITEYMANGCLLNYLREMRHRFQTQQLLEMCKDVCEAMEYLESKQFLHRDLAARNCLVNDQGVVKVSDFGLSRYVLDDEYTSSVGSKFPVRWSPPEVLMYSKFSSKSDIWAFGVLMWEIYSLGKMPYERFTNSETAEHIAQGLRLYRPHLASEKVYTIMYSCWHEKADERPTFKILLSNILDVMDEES
Data set [3] has as its system Ramos. Kind of data set: Induction of apoptosis in human Ramos cells assessed as late apoptotic cells at 10 uM after 48 hrs by annexin V-FITC/propidium iodide staining-based flow cytometric analysis relative to control. Type of data set: functional. An outline of the steps:
(§1)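 Ramos cells at 3 to 5 × 10⁵ cells/well were exposed for 48 h in medium with 5% FBS, with DMSO as solvent control. Cells were then fixed in ethanol at 4 °C, stained with Annexin V-FITC/propidium iodide and analysed by flow cytometry. One representative experiment is shown.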
On the technique in general: In flow cytometry, cells or beads pass a laser one at a time.

The test system of data set [4] is Ramos. Kind of data set: Induction of apoptosis in human Ramos cells assessed as viable cells at 10 uM after 48 hrs by annexin V-FITC/propidium iodide staining-based flow cytometric analysis relative to control. The format is functional. The following applies: read-out: Activity. An outline of the steps: as §1
Data set [5] concerns Ramos. The experiment in a line: Induction of apoptosis in human Ramos cells assessed as necrotic cells at 10 uM after 48 hrs by annexin V-FITC/propidium iodide staining-based flow cytometric analysis (reference value: 0.2%). The format is functional. An outline of the steps:
as §1

Data set [6] has as its system PBMC. Kind of data set: Cytotoxicity against human PBMC at 5 to 10 uM after 24 hrs by acridine orange/propidium iodide staining-based fluorescent microscopic analysis relative to control. The format is cell-based. An outline of the steps:
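PBMC isolated on Lymphoprep (density 1.077 g/ml) from venous blood of one healthy adult, seeded about 2.5 × 10⁵ cells/well in RPMI1640 with 10% FBS. Treated at 5, 10 or 20 µM for 24 h at 37 °C, 5% CO₂, five replicates per concentration. Stained with AO/PI (1.0 µg/mL each, in PBS) for 10 min at room temperature. Live cells counted by fluorescence microscopy and counting chamber.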

The subject of data set [7] is Ramos. The experiment in a line: Induction of apoptosis in human Ramos cells assessed as early apoptotic cells at 10 uM after 48 hrs by annexin V-FITC/propidium iodide staining-based flow cytometric analysis relative to control. The format is functional. An outline of the steps: as §1
Data set [8] deals with Ramos. The experiment in a line: Induction of apoptosis in human Ramos cells assessed as necrotic cells at 5 uM after 48 hrs by annexin V-FITC/propidium iodide staining-based flow cytometric analysis (reference value: 0.2%). Type of data set: functional.
Data set [9] deals with PBMC. The experiment in a line: Cytotoxicity against human PBMC at 5 to 10 uM after 24 hrs by acridine orange/propidium iodide staining-based fluorescent microscopic analysis. Type of data set: cell-based. An outline of the steps:
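PBMC were isolated from venous blood of a healthy adult on Lymphoprep (density 1.077 g/ml), washed in PBS and seeded at about 2.5 × 10⁵ cells/well. Cells were treated at 5, 10 or 20 µM, five replicates, for 24 h at 37 °C in RPMI1640 with 10% FBS. Staining was AO/PI, 1.0 µg/mL each, for 10 min at room temperature. Live cells were counted under a fluorescence microscope with a counting chamber.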

Data set [10] deals with Ramos. The experiment in a line: Induction of apoptosis in human Ramos cells assessed as early apoptotic cells at 1 uM after 48 hrs by annexin V-FITC/propidium iodide staining-based flow cytometric analysis relative to control. Type of data set: functional.
The test system of data set [11] is Ramos. The experiment in a line: Induction of apoptosis in human Ramos cells assessed as late apoptotic cells at 5 uM after 48 hrs by annexin V-FITC/propidium iodide staining-based flow cytometric analysis relative to control. The format is functional.
Data set [12] deals with Ramos. Kind of data set: Induction of apoptosis in human Ramos cells assessed as viable cells at 5 uM after 48 hrs by annexin V-FITC/propidium iodide staining-based flow cytometric analysis relative to control. Conditions: read-out: Activity. The format is functional.
Data set [13] relates to Ramos. The experiment in a line: Induction of apoptosis in human Ramos cells assessed as viable cells at 1 uM after 48 hrs by annexin V-FITC/propidium iodide staining-based flow cytometric analysis relative to control. The following applies: read-out: Activity. Type of data set: functional.
Data set [14] relates to Ramos. Kind of data set: Antiproliferative activity against human Ramos cells over expressing BTK at 10 uM after 72 hrs by CCK-8 assay. Type of data set: functional, cell-based. An outline of the steps: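 Ramos cells in RPMI-1640 with 10% FBS at 37 °C and 5% CO₂ were treated at 5, 10 or 20 µM for 24, 48 and 72 h. Viability was read by CCK-8 against an untreated control.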

The subject of data set [15] is Ramos. Kind of data set: Induction of apoptosis in human Ramos cells assessed as early apoptotic cells at 5 uM after 48 hrs by annexin V-FITC/propidium iodide staining-based flow cytometric analysis relative to control. Type of data set: functional.
Data set [16] relates to Ramos. The experiment in a line: Induction of apoptosis in human Ramos cells assessed as late apoptotic cells at 1 uM after 48 hrs by annexin V-FITC/propidium iodide staining-based flow cytometric analysis relative to control. The format is functional.
In data set [17] the test system is Ramos. Kind of data set: Induction of apoptosis in human Ramos cells assessed as necrotic cells at 1 uM after 48 hrs by annexin V-FITC/propidium iodide staining-based flow cytometric analysis (reference value: 0.2%). Type of data set: functional.

Active and inactive are the calls of the source. The calls are words filed in the database; no cut-off is given here. Some results are limits rather than exact numbers.

Regarding `C=CC(=O)Nc1cccc(Nc2nc(Nc3ccc(NS(=O)(=O)c4ccc(OC)cc4)cc3)ncc2Cl)c1`, the IC50 (as a rule, the concentration that inhibits the measured activity by half) in the data set with Ramos [1] came out at 18.8 µM; in the data set on Raji, 15.5 µM; in data set [2] it was 0.00914 µM.

Regarding `C=CC(=O)Nc1cccc(Nc2nc(Nc3ccc(NS(=O)(=O)c4ccc(C)cc4)c(OC)c3)ncc2[N+](=O)[O-])c1`, the figures for the IC50 (in the data set with Ramos [1]; with Raji; in data set [2]) were > 40 µM, 34.1 µM and > 0.1 µM, respectively.

Consider `C=CC(=O)Nc1cccc(Nc2nc(Nc3ccc(NS(=O)(=O)c4ccc(C)cc4)cc3)ncc2Cl)c1`, for which the IC50 with Ramos [1] is > 40 µM; with Raji, 17.4 µM; in [2], 0.0585 µM.

Consider `C=CC(=O)N1CCC[C@@H](n2nc(-c3ccc(Oc4ccccc4)cc3)c3c(N)ncnc32)C1` [IBRUTINIB], for which the Activity in the data set with Ramos [3] is 7.5%; with Ramos [5], 14.7%; in the data set on PBMC [6], 50%; in the data set with Ramos [7] it was 37.6%. In addition, the viability at 10 µM in the data set with Ramos [4] is 40.2%. This molecule had an IC50 in the data set on Ramos [1] of 5.88 µM.

For the molecule `C=CC(=O)Nc1cccc(Nc2nc(Nc3ccc(NS(=O)(=O)c4ccc(C)cc4)c(C)c3)ncc2[N+](=O)[O-])c1`, the IC50 came to 38 µM with Ramos [1], 14.2 µM in the data set with Raji and 0.0486 µM in [2].

Regarding `C=CC(=O)Nc1cccc(Oc2nc(Nc3ccc(NS(=O)(=O)c4ccc(C)cc4)c(C)c3)ncc2Cl)c1`, the figures for the IC50 (with Ramos [1]; in the data set with Raji; in data set [2]) were 7.23 µM, 18.7 µM and 0.00105 µM, respectively.

Regarding `C=CC(=O)Nc1cccc(Nc2nc(Nc3ccc(NS(=O)(=O)c4ccc(F)cc4)c(OC)c3)ncc2Cl)c1`, the Activity in the data set with Ramos [8] is reported as 13.2%; with PBMC [9], “Non-Toxic”; with Ramos [10] it was 23.3%; in the data set with Ramos [11] it was 54.6%; in the data set on Ramos [15], 7.2%; in the data set on Ramos [16], 4.3%. Further, the Activity in the data set with Ramos [17] worked out at 17%. The viability at 5 µM in the data set on Ramos [12] is 25%. In addition, in the data set on Ramos [13], the viability at 1 µM came to 55.4%. Further, the IC50 with Ramos [1] turned out to be 6.49 µM; in the data set on Raji, 13.2 µM; in data set [2] it was 0.00118 µM. Moreover, the result in the data set with Ramos [14] was Active.

`C=CC(=O)Nc1cccc(Oc2nc(Nc3ccc(NS(=O)(=O)c4ccc(OC)cc4)cc3)ncc2Cl)c1`: the IC50 in the data set on Ramos [1] is > 40 µM; in the data set on Raji it was 40.9 µM; in data set [2] it was 0.00042 µM.

`C=CC(=O)Nc1cccc(Nc2nc(Nc3ccc(NS(=O)(=O)c4ccc(F)cc4)c(C)c3)ncc2Cl)c1`: the IC50 with Ramos [1] was 6.44 µM; in the data set on Raji it was 10.5 µM; in data set [2] it was 0.0786 µM.

For the molecule `C=CC(=O)Nc1cccc(Nc2nc(Nc3ccc(NS(=O)(=O)c4ccc(F)cc4)c(C)c3)ncc2[N+](=O)[O-])c1`, the IC50 in the data set on Ramos [1] was > 40 µM; in the data set on Raji, 22.4 µM; in data set [2], 0.0854 µM.

Turning to `C=CC(=O)Nc1cccc(Nc2nc(Nc3ccc(OCCOC)cc3)ncc2F)c1` [SPEBRUTINIB], the Activity stood at 5.9% in the data set with Ramos [3], 15.6% in the data set with Ramos [5] and 27.7% in the data set with Ramos [7]. Also, the viability at 10 µM with Ramos [4] worked out at 50.9%. This molecule displayed an IC50 in the data set with Ramos [1] of 18.8 µM.

For the molecule `C=CC(=O)Nc1cccc(Nc2nc(Nc3ccc(NS(=O)(=O)c4ccc(OC)cc4)cc3)ncc2[N+](=O)[O-])c1`, the results for the IC50 (with Ramos [1]; in the data set on Raji; in [2]) were > 40 µM, 18.7 µM and 0.0238 µM, respectively.

With `C=CC(=O)Nc1cccc(Nc2nc(Nc3ccc(NS(=O)(=O)c4ccc(OC)cc4)cc3)ncc2F)c1`, the figures for the IC50 (with Ramos [1]; in the data set with Raji; in data set [2]) were > 40 µM, 36.9 µM and 0.00092 µM, respectively.

(Values after ChEMBL document CHEMBL4052620, “Design and synthesis of sulfonamide-substituted diphenylpyrimidines (SFA-DPPYs) as potent Bruton's tyrosine kinase (BTK) inhibitors with improved activity toward B-cell lymphoblastic leukemia” (Eur J Med Chem, 2017).)
